Compound activity from PubChem BioAssay.
HSV replic up – HSV replication enhancement; AID 1956; actives 0.005% (n = 220,000); maximum fold increase; HSV replication augmentation in cells, fold increase; in the data active = maximum fold increase above about 1.5; inconclusive = no clear call, values can overlap the other calls; tested in PC3 cells
Lmaj promast – inhibitors of Leishmania major promastigote growth; actives 9% (n = 200,000); Leishmania major promastigotes, resazurin fluorescence viability; inhibition, % at 10 µM; in the data active = inhibition above about 50%;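 note: promastigotes grown with compound for 44 hours at 28 °C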
MT stabilize HCS – microtubule stabilization, imaging screen; HeLa tubulin immunostaining HCS, 24 h; share of cells brighter than vehicle mean+2SD; actives 0.83% (n = 200,000); AID 2205; % tubulin-high responders, % at 10 µM;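 active = plate Z-score above 3 for both tubulin-high and condensed-nucleus cell shares, with cell loss under 80%, at 10 µM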;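 note: anti alpha tubulin signal scored within the nucleus-defined area of each cell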
Dynein transport – blocks dynein driven cargo transport along microtubules; 3617.4 mouse cells, GR-EGFP nuclear translocation imaging; test concentration mostly 20 µM; stimulated with dexamethasone, 1 µM; active compounds read low; z-score, hits read low; actives 0.47% (n = 220,000);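 active = plate z-score of nuclear minus cytoplasmic receptor signal below a set negative limit, without overly bright fluorescence or cell loss, cut at about -3.5 in these data, passing the limit was not always enough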;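 note: z-score of nuclear minus cytoplasmic ring GR-EGFP intensity difference per well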
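medium = tetracycline-free induction medium containing charcoal-stripped FBS | probe or stimulus = dexamethasone, 1.0 µM final | timing = 48 h induction, then 1 h compound, then 30 min agonist, 37 °C | detection = automated 10x imaging of fixed Hoechst-stained cells | read-out basis = nuclear versus cytoplasmic GR-EGFP signal, averaged per well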
bCat nuc transl – beta-catenin nuclear translocation modulation. HeLa beta-catenin nuclear translocation, immunofluorescence imaging. actives 0.3% (n = 190,000). nuclear translocation activity, % at 5 µM. AID 1665;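 active = nuclear translocation activity above 50% at 5 µM, with a well cell count of 50 or more; inconclusive = wells under 50 cells across six images, flagged as toxic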;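 note: per-cell ratio of nuclear to cytoplasmic median beta-catenin stain intensity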
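test system = HeLa cells, endogenous beta-catenin | dosing = single 5 µM dose plus 0.02–20 µM confirmation series | times = compound treatment 24 h, 37°C, 5% CO2 | technique = beta-catenin immunofluorescence imaging with DAPI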
Hits are given with their value; – = inactive; ? = inconclusive; · = not tested or not shown. Most compounds without a hit are left out; they make up all but 8.9% or so of the library.

SMILES	HSV replic up	Lmaj promast	MT stabilize HCS	Dynein transport	bCat nuc transl
CC(C)NC(=O)NC(=O)CSc1nnc(COc2ccccc2F)n1C(C)C1CC2CCC1C2 (stereo unspecified)	–	51	–	–	–
Cc1c(C(=O)NCc2ccc3c(c2)OCO3)sc2nc(-c3ccc(F)cc3)cn12	–	–	–	–	–
O=C(N/N=C/c1c(O)ccc2ccccc12)c1ccc[n+](CCO)c1	–	–	–	–	–
COc1ccc(CCn2c(N)c(S(=O)(=O)c3cccs3)c3nc4ccccc4nc32)cc1OC	–	–	–	–	–
O=C(COC(=O)c1ccc2c(c1)C(=O)N(Cc1ccncc1)C2=O)Nc1ccccc1[N+](=O)[O-]	–	54.4	–	–	–
CC(C)(C)NC(=O)CSc1nc2ccc(NC(=O)CSc3nnnn3Cc3ccccc3)cc2s1	–	–	–	–	·
CCSC1=C(C#N)C(c2ccccc2OC)CC(=O)N1 (stereo unspecified)	–	–	–	–	–
COc1ccc(S(=O)(=O)N2CC3CCCN3c3cc(C(F)(F)F)ccc32)cc1 (stereo unspecified)	–	–	–	–	·
Cc1cc(C)nc(Sc2ccc([N+](=O)[O-])cc2[N+](=O)[O-])n1	–	87	–	–	–
CO/N=C/c1c(-c2ccc(Cl)cc2)nc2cc(C)ccn12	–	61	–	–	–
O=C(NCCCN1CCOCC1)c1ccc(Br)cc1	–	52	–	–	–
Cc1ccc(NCc2ccccc2OCc2ccccc2F)cc1	–	–	–	–	–
COc1cc(NC(=S)Nc2ncccc2C)cc(OC)c1OC	–	–	–	–	–
S=c1nc(-c2ccccc2Cl)[nH][nH]1	–	–	–	–	–
O=C(c1c[nH]c(C(=O)N2CCN(c3ccccc3F)CC2)c1)c1cccc(Cl)c1Cl	–	–	23	–	–
Cc1ccc(NC(=O)CSCC(=O)N2c3ccccc3CCc3ccccc32)cc1	–	67	–	–	–
CCOc1cc(-c2cc(-c3ccc(C)cc3)nc(N)c2C#N)ccc1O	–	–	49.0	–	68.7
COc1ccc(-c2nn(-c3ccccc3)cc2/C=C/C(=O)OCC(=O)Nc2ccc(C#N)cc2)cc1	–	92	–	–	·
CN(CC(=O)Nc1nc2ccccc2s1)S(=O)(=O)c1ccc(Br)cc1	–	–	–	–	–
COC(=O)c1ccc(CSc2nnc(C)s2)cc1	–	–	–	–	–
CCOC(=O)C1CCN(Cc2cc(=O)n3c(-c4ccccc4)csc3n2)CC1	–	88	–	–	–
Cc1cc2c3c(c1)C1(C(=O)N3C(C)(C)CC2C)C(C#N)=C(N)Oc2n[nH]c(C)c21 (stereo unspecified)	–	–	17	–	·
CS(=O)(=O)N(CC(=O)Nc1ccc2c(c1)OCO2)Cc1ccc(Cl)cc1	–	–	–	–	–
O=[N+]([O-])c1ccccc1OCCCNCc1ccccc1	–	98	–	–	–
Cc1onc(-c2ccccc2Cl)c1C(=O)OCc1cnc(Cl)s1	–	–	–	–	–
SMILES	HSV replic up	Lmaj promast	MT stabilize HCS	Dynein transport	bCat nuc transl
COc1ccc(C(=O)NCc2ccc(N3CCN(C(=O)OC(C)(C)C)CC3)cc2)cc1	–	–	–	·	–
Cc1cccc(N2CCc3c2nc2ccc(Br)cc2c3N)c1	–	100	–	–	–
CC(C)Oc1ccc(OCCCN2CCCCCC2)cc1	–	100.0	–	–	–
Cc1ccc(NP(=O)(Nc2ccc(C)cc2)Nc2ccc(C)cc2)cc1	–	57.6	–	–	–
Oc1ccc(CNc2ccccc2)c2cccnc12	–	66	–	–	–
COc1cc(C)ccc1OCCON1C(=O)CCC1=O	–	–	–	–	–
CSc1cccc(NC(=S)N2CCCN(Cc3ccccc3F)C2)c1	–	75.8	–	–	–
COc1ccc(CC2(CO)CCN(Cc3cnn(-c4ccccc4OC)c3)CC2)cc1	–	–	–	–	–
COc1cc(/C=C(\C#N)c2nc3ccc(C)cc3[nH]2)c([N+](=O)[O-])cc1OC	–	98	–	–	–
CCCN1C(=O)c2[nH]nc(-c3cc(Cl)c(C)cc3O)c2C1c1ccc(O)c(OC)c1 (stereo unspecified)	–	·	·	–	–
COc1ccc(-n2cc(-c3ccc(C)cc3)[n+]3c2SCC3)cc1	–	100	–	–	–
CC(C)[C@H](NC(=O)c1ccccc1F)C(=O)Nc1nc2c(s1)CCCC2	–	–	–	–	–
O=C(Nc1ccc(N2CCCC2)c(Cl)c1)c1cccnc1	–	68	–	–	–
Cn1ccnc1C1CCCCN1Cc1nc(Cc2cccc(C(F)(F)F)c2)no1 (stereo unspecified)	–	66	–	–	–
